Reference: ChEMBL document CHEMBL5653624 (Biochem Pharmacol, 2016)
The source made the active and inactive calls. The calls are words filed in the database; no cut-off is given here.

How the values were obtained:
[1] = system: HASMC; experiment: Antiinflammatory activity in HASMC cells assessed as effect on LPS/IFNgamma-induced TNFalpha gene expression at 2 uM […] and measured after 4 hrs by RT-qPCR analysis; format: functional, cell-based; conditions: Homo sapiens
In short: (§1)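 HBE cells (passage 73–103) or immortalized hASM cells (2–3 donors, passage 27–35), serum-starved. Then 2 μM RGFP966 for 20 h, with LPS/IFNγ for the last 4 h. Total RNA isolated; RT-qPCR by 2−ΔΔCt, fold change versus LPS/IFNγ control. Mean ± SD of 3–5 independent experiments.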

[2] = system: RAW264.7; experiment: Antiinflammatory activity in mouse RAW264.7 cells assessed as effect on LPS/IFNgamma-induced TNFalpha gene expression at 1 uM preincubated for 20 hrs followed by LPS/IFNgamma stimulation and measured after 4 hrs by RT-qPCR analysis; format: functional, cell-based; conditions: time 24.0 hrs
In short: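 RAW 264.7 macrophages in DMEM/10% FBS received 1 μM RGFP966 for 20 h, with LPS/IFNγ for the last 4 h. Washed with cold DPBS, total RNA isolated, integrity checked by 28S/18S. RT-qPCR by comparative Ct (2−ΔΔCt), fold change versus LPS/IFNγ control. Mean ± SD of 3–5 independent experiments.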

[3] = system: HBE; experiment: Antiinflammatory activity in HBE cells assessed as effect on LPS/IFNgamma-induced TNFalpha gene expression at 2 uM […] by RT-qPCR analysis; format: functional, cell-based; conditions: Homo sapiens; in short: as §1
[4] = system: HBE; experiment: Antiinflammatory activity in HBE cells assessed as effect on LPS/IFNgamma-induced iNOS gene expression at 2 uM […] by RT-qPCR analysis; format: functional, cell-based; conditions: Homo sapiens; in short: as §1
[5] = system: HBE; experiment: Antiinflammatory activity in HBE cells assessed as effect on LPS/IFNgamma-induced IL-12b gene expression at 2 uM […] by RT-qPCR analysis; format: functional, cell-based; conditions: Homo sapiens; in short: as §1
[6] = system: HASMC; experiment: Antiinflammatory activity in HASMC cells assessed as effect on LPS/IFNgamma-induced IL-10 gene expression at 2 uM […] by RT-qPCR analysis; format: functional, cell-based; conditions: Homo sapiens; in short: as §1
[7] = system: Lung; experiment: Antiinflammatory activity in C57bl/6 mouse precision-cut lung slices assessed as upregulation of LPS/IFNgamma-induced IL-10 gene expression at 1 to 10 uM preincubated for 20 hrs followed by LPS/IFNgamma stimulation and measured after 4 hrs by RT-qPCR analysis relative to control; format: functional; conditions: dose 1-10 µM; time 24 hrs
In short: (§2)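 PCLS, 250 μm thick, cut from agarose-filled lungs of male C57bl/6 mice (24–28 g, 8–10 weeks). Three slices per well at 37 °C, 5% CO2. Slices received RGFP966 at 1 and 10 μM final for 20 h, with 10 ng/ml LPS and 10 ng/ml IFNγ stimulation. RNA isolated; RT-qPCR fold change versus LPS/IFNγ control by 2−ΔΔCt. Mean ± SD, n = 3–5.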

[8] = system: Lung; experiment: Antiinflammatory activity in C57bl/6 mouse precision-cut lung slices assessed as down regulation of LPS/IFNgamma-induced IL-12b gene expression at 1 to 10 uM preincubated for 20 hrs followed by LPS/IFNgamma stimulation and measured after 4 hrs by RT-qPCR analysis; format: functional, tissue-based; conditions: dose 1-10 µM, time 24.0 hrs; in short: as §2
[9] = system: Lung; experiment: Antiinflammatory activity in C57bl/6 mouse precision-cut lung slices assessed as upregulation of LPS/IFNgamma-induced IL-1beta gene expression at 1 to 10 uM preincubated for 20 hrs followed by LPS/IFNgamma stimulation and measured after 4 hrs by RT-qPCR analysis relative to control; format: functional; conditions: dose 1-10 µM; time 24 hrs; in short: as §2
[10] = molecular target: T1, Histone deacetylase 3 (Mus musculus) (UniProt O88895); experiment: Inhibition of HDAC3 in mouse RAW264.7 cells assessed as effect on histone H4 peptide (GKGGKGLGKGGAKR) acetylation measured after 20 hrs by LC-MS/MS analysis; format: cell-based
T1 sequence (whole entry): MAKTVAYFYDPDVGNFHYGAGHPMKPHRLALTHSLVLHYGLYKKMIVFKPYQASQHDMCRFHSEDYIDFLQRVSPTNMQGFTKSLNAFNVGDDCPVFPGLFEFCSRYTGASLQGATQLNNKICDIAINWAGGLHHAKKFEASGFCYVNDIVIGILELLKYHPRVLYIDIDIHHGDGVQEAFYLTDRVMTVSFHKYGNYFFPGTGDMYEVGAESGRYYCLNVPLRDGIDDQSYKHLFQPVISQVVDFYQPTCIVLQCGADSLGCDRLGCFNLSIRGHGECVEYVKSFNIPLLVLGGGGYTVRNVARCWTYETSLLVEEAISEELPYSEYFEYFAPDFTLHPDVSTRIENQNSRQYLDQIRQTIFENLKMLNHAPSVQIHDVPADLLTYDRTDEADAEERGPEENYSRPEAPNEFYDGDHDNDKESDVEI
In short: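 Histones from RAW 264.7 (20 h treatment) run on 15% SDS-PAGE (7 μg), Coomassie-stained H3/H4 bands excised, destained, and chemically acetylated with acetic anhydride-d6 in 1 M ammonium bicarbonate; endogenous lysine acetylation ratio derived by mass spectrometry from deuterated versus non-deuterated acetyl mass difference.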

[11] = system: RAW264.7; experiment: Antiinflammatory activity in LPS/IFNgamma-stimulated mouse RAW264.7 cells assessed as effect on HDAC2 mRNA expression preincubated for 20 hrs followed by LPS/IFNgamma stimulation and measured after 4 hrs by RT-qPCR analysis; format: functional, cell-based; conditions: time 24.0 hrs
[12] = system: RAW264.7; experiment: Antiinflammatory activity in LPS/IFNgamma-stimulated mouse RAW264.7 cells assessed as effect on HDAC3 mRNA expression preincubated for 20 hrs followed by LPS/IFNgamma stimulation and measured after 4 hrs by RT-qPCR analysis; format: functional, cell-based; conditions: time 24.0 hrs
[13] = system: Lung; experiment: Antiinflammatory activity in C57bl/6 mouse precision-cut lung slices assessed as effect on LPS/IFNgamma-induced HDAC3 gene expression at 1 to 10 uM preincubated for 20 hrs followed by LPS/IFNgamma stimulation and measured after 4 hrs by RT-qPCR analysis; format: functional, tissue-based; conditions: dose 1-10 µM, time 24.0 hrs
[14] = system: Lung; experiment: Antiinflammatory activity in C57bl/6 mouse precision-cut lung slices assessed as effect on LPS/IFNgamma-induced HDAC1 expression at 1 to 10 uM preincubated for 20 hrs followed by LPS/IFNgamma stimulation and measured after 4 hrs by Western blot analysis; format: functional, tissue-based; conditions: dose 1-10 µM, time 24.0 hrs
[15] = system: Lung; experiment: Antiinflammatory activity in C57bl/6 mouse precision-cut lung slices assessed as effect on LPS/IFNgamma-induced HDAC2 expression at 1 to 10 uM preincubated for 20 hrs followed by LPS/IFNgamma stimulation and measured after 4 hrs by Western blot analysis; format: functional, tissue-based; conditions: dose 1-10 µM, time 24.0 hrs
[16] = system: Lung; experiment: Antiinflammatory activity in C57bl/6 mouse precision-cut lung slices assessed as upregulation of LPS/IFNgamma-induced IkappaBalpha gene expression at 1 to 10 uM preincubated for 20 hrs followed by LPS/IFNgamma stimulation and measured after 4 hrs by RT-qPCR analysis; format: functional, tissue-based; conditions: dose 1-10 µM, time 24.0 hrs
[17] = system: Lung; experiment: Antiinflammatory activity in C57bl/6 mouse precision-cut lung slices assessed as upregulation of LPS/IFNgamma-induced IkappaBalpha expression at 1 to 10 uM preincubated for 20 hrs followed by LPS/IFNgamma stimulation and measured after 4 hrs by Western blot analysis; format: functional, tissue-based; conditions: dose 1-10 µM, time 24.0 hrs
[18] = molecular target: T1, Histone deacetylase 3 (Mus musculus); experiment: Inhibition of HDAC3 in mouse RAW264.7 cells assessed as effect on LPS/IFNgamma-induced NF-kappaB p65 acetylation level preincubated for 20 hrs followed by LPS/IFNgamma stimulation and measured after 1 hr by Western blot analysis

inhibition [10]: inactive
inhibition [18]: inactive
SMILES: Nc1cc(F)ccc1NC(=O)/C=C/c1cnn(C/C=C/c2ccccc2)c1
Activity [1]: inactive
Activity [2]: inactive
Activity [3]: inactive
Activity [4]: inactive
Activity [5]: inactive
Activity [6]: inactive
fold change (FC) [7]: 2
Activity [8]: Active
fold change (FC) [9]: >2
Activity [11]: inactive
Activity [12]: inactive
Activity [13]: inactive
Activity [14]: inactive
Activity [15]: inactive
Activity [16]: Active
Activity [17]: Active
